# Experimental data taken from ChEMBL document CHEMBL1158347, “Substituted quinazolines, part 3. Synthesis, in vitro antitumor activity and molecular modeling study of certain 2-thieno-4(3H)-quinazolinone analogs” (2009).
# Legend:
# Type in all cases: functional
# [1] = tested on: SF-539; experiment: Growth inhibition of human SF539 cells after 48 hrs; details: SF-539, 48 h; for CC50: read-out: LC50 (the source's name)
# Outline: (§1)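 NCI in vitro disease-oriented human tumor cell line screen. Compounds passing a one-dose primary assay (MCF-7, NCI-H460, SF-268; pass = growth of any line reduced to 32% or less) were tested on the 60-line panel over a 5-log dose range. Compounds were dissolved in DMSO, with under 1% DMSO in final dilutions, and tested in duplicate at 6×10^4 cells/ml. Cells were incubated at 37 °C in 5% CO2 for 48 h, then diluted 10-fold in saline and counted with a Coulter counter, with counts corrected for dilution. Controls held PBS/DMSO at identical dilutions. GI50 was reported per line and as subpanel/full-panel mean-graph midpoint.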
# [2] = Growth inhibition of human renal cancer cells after 48 hrs; details: Cancer cell lines; outline: as §1
# [3] = tested on: NSCLC; experiment: Growth inhibition of human NSCLC cells after 48 hrs; outline: as §1
# [4] = tested on: RPMI-8226; experiment: Growth inhibition of human RPMI8226 cells after 48 hrs; details: RPMI-8226, 48 h; for CC50: read-out: LC50 (the source's name); outline: as §1
# [5] = Growth inhibition of human melanoma cells after 48 hrs; details: Melanoma cell; outline: as §1
# [6] = tested on: SK-MEL-2; experiment: Growth inhibition of human SK-MEL-2 cells after 48 hrs; details: SK-MEL-2, 48 h; outline: as §1
# [7] = tested on: UACC-257; experiment: Growth inhibition of human UACC257 cells after 48 hrs; details: UACC-257, 48 h; outline: as §1
# [8] = Growth inhibition of human CNS cancer cells after 48 hrs; details: Cancer cell lines; outline: as §1
# [9] = tested on: K562; experiment: Growth inhibition of human K562 cells after 48 hrs; details: K562, 48 h; outline: as §1
# [10] = Growth inhibition of human leukemia cells after 48 hrs; details: Leukemia cell; outline: as §1
# [11] = tested on: HL-60(TB); experiment: Growth inhibition of human HL-60(TB) cells after 48 hrs; details: HL-60, 48 h; for CC50: read-out: LC50 (the source's name)
# Outline: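 NCI 60-cell-line screen over a 5-log dose range. Compounds were dissolved in DMSO, final DMSO under 1%. Duplicate wells were seeded at 6×10^4 cells/ml, with PBS/DMSO vehicle controls at identical dilutions. Cells were incubated 48 h at 37 °C in humidified 5% CO2, diluted 10-fold in saline, and counted by Coulter counter with dilution correction. GI50 read-out.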
# [12] = Growth inhibition of human breast cancer cells after 48 hrs; details: Cancer cell lines; outline: as §1
# [13] = Growth inhibition of human prostate cancer cells after 48 hrs; details: Cancer cell lines; outline: as §1
# [14] = Growth inhibition of human ovarian cancer cells after 48 hrs; details: Cancer cell lines; outline: as §1
# [15] = Growth inhibition of human Colon cancer cells after 48 hrs; details: Cancer cell lines; outline: as §1
# [16] = tested on: MCF7; experiment: Growth inhibition of human MCF7 cells after 48 hrs; details: MCF7, 48 h; for CC50: read-out: LC50 (the source's name); outline: as §1
# [17] = tested on: CCRF-CEM; experiment: Growth inhibition of human CCRF-CEM cells after 48 hrs; details: for CC50: read-out: LC50 (the source's name); outline: as §1
# [18] = tested on: T47D; experiment: Growth inhibition of human T47D cells after 48 hrs; outline: as §1
# [19] = read-out: LC50 (the source's name)
smiles,measurement,setting,value
O=c1c2cc(I)ccc2nc(-c2cccs2)n1Nc1ccccc1,GI50,[1],34 µM
same,TGI,[1],> 100 µM
same,CC50,[1],> 100 µM
same,GI50,[2],19.7 µM
same,TGI,[2],93.1 µM
same,GI50,[3],8.6 µM
same,TGI,[3],88 µM
same,GI50,[4],5 µM
same,TGI,[4],> 100 µM
same,CC50,[4],> 100 µM
same,GI50,[5],8.5 µM
same,TGI,[5],85.9 µM
same,GI50,[6],0.3 µM
same,TGI,[6],2 µM
same,GI50,[7],32 µM
same,TGI,[7],> 100 µM
same,GI50,[8],16.3 µM
same,TGI,[8],81.9 µM
same,GI50,[9],0.3 µM
same,TGI,[9],23 µM
same,GI50,[10],12.7 µM
same,TGI,[10],87.1 µM
same,GI50,[11],0.4 µM
same,TGI,[11],> 100 µM
same,CC50,[11],> 100 µM
same,GI50,[12],5.9 µM
same,TGI,[12],> 100 µM
same,GI50,[13],1.61 µM
same,TGI,[13],> 100 µM
same,GI50,[14],8.6 µM
same,TGI,[14],80.1 µM
same,GI50,[15],6.5 µM
same,TGI,[15],79.2 µM
same,GI50,[16],2 µM
same,TGI,[16],> 100 µM
same,CC50,[16],> 100 µM
same,GI50,[17],51 µM
same,TGI,[17],> 100 µM
same,CC50,[17],> 100 µM
O=C(Nn1c(-c2cccs2)nc2ccc(I)cc2c1=O)c1ccccc1,GI50,[1],30 µM
same,TGI,[1],> 100 µM
same,CC50,[1],> 100 µM
same,GI50,[2],32.1 µM
same,TGI,[2],86.7 µM
same,GI50,[3],25.6 µM
same,TGI,[3],75.3 µM
same,GI50,[4],23 µM
same,TGI,[4],58 µM
same,CC50,[4],> 100 µM
same,GI50,[5],35.5 µM
same,TGI,[5],62.1 µM
same,GI50,[6],24 µM
same,LC50,[6],> 100 µM
same,TGI,[6],69 µM
same,GI50,[7],< 0.01 µM
same,LC50,[7],> 100 µM
same,TGI,[7],31 µM
same,GI50,[8],27.4 µM
same,TGI,[8],85.8 µM
same,GI50,[9],44 µM
same,LC50 (concentration killing 50% of cells),[9],> 100 µM
same,TGI,[9],> 100 µM
same,GI50,[10],33.9 µM
same,TGI,[10],71.5 µM
same,GI50,[11],34 µM
same,TGI,[11],> 100 µM
same,CC50,[11],> 100 µM
same,GI50,[12],24.5 µM
same,TGI,[12],72.5 µM
same,GI50,[13],27.2 µM
same,TGI,[13],73.3 µM
same,GI50,[14],27.4 µM
same,TGI,[14],74.4 µM
same,GI50,[15],35.4 µM
same,TGI,[15],90 µM
same,GI50,[16],23 µM
same,TGI,[16],> 100 µM
same,CC50,[16],> 100 µM
same,GI50,[18],11 µM
same,LC50,[18],> 100 µM
same,TGI,[18],38 µM
same,GI50,[17],39 µM
same,TGI,[17],> 100 µM
same,CC50,[17],> 100 µM
O=c1c2cc(I)ccc2nc(-c2cccs2)n1NC(=S)Nc1ccccc1,GI50,[1],34 µM
same,TGI,[1],> 100 µM
same,CC50,[1],> 100 µM
same,GI50,[2],32.5 µM
same,TGI,[2],84.8 µM
same,GI50,[3],24 µM
same,TGI,[3],75.2 µM
same,GI50,[4],19 µM
same,TGI,[4],52 µM
same,CC50,[4],> 100 µM
same,GI50,[5],23.1 µM
same,TGI,[5],62.8 µM
same,GI50,[7],17 µM
same,LC50,[7],> 100 µM
same,TGI,[7],66 µM
same,GI50,[8],29.2 µM
same,TGI,[8],81.4 µM
same,GI50,[9],0.02 µM
same,LC50 (concentration killing 50% of cells),[9],75 µM
same,TGI,[9],10 µM
same,GI50,[10],11.5 µM
same,TGI,[10],38.5 µM
same,GI50,[11],1 µM
same,TGI,[11],22 µM
same,CC50,[11],> 100 µM
same,GI50,[12],19.4 µM
same,TGI,[12],60.3 µM
same,GI50,[13],25.8 µM
same,TGI,[13],76.2 µM
same,GI50,[14],21.5 µM
same,TGI,[14],77.5 µM
same,GI50,[15],29.5 µM
same,TGI,[15],84 µM
same,GI50,[16],29 µM
same,TGI,[16],88 µM
same,CC50,[16],> 100 µM
same,GI50,[18],3 µM
same,LC50,[18],> 100 µM
same,TGI,[18],17 µM
same,GI50,[17],21 µM
same,TGI,[17],61 µM
same,CC50,[17],> 100 µM
O=C(Nc1ccc(I)cc1C(=O)Nc1ccc(O)cc1)c1cccs1,GI50,[1],< 0.01 µM
same,TGI,[1],15 µM
same,CC50,[1],62 µM
same,GI50,[2],13.2 µM
same,TGI,[2],29.3 µM
same,CC50,[2]; [19],64.1 µM
same,GI50,[3],13.5 µM
same,LC50 (concentration killing 50% of cells),[3],74.6 µM
same,TGI,[3],33.1 µM
same,GI50,[4],3 µM
same,TGI,[4],18 µM
same,CC50,[4],57 µM
same,GI50,[5],11.1 µM
same,LC50 (lethal concentration 50%),[5],63.8 µM
same,TGI,[5],26.9 µM
same,GI50,[6],16 µM
same,LC50,[6],57 µM
same,TGI,[6],30 µM
same,GI50,[7],< 0.01 µM
same,LC50,[7],> 100 µM
same,TGI,[7],22 µM
same,GI50,[8],12.2 µM
same,TGI,[8],32.4 µM
same,CC50,[8]; [19],77.6 µM
same,GI50,[9],24 µM
same,LC50 (concentration killing 50% of cells),[9],> 100 µM
same,TGI,[9],> 100 µM
same,GI50,[10],11.5 µM
same,TGI,[10],60.6 µM
same,CC50,[10]; [19],91 µM
same,GI50,[11],8 µM
same,TGI,[11],37 µM
same,CC50,[11],> 100 µM
same,GI50,[12],11.9 µM
same,LC50,[12],79.4 µM
same,TGI,[12],36.8 µM
same,GI50,[13],8.7 µM
same,TGI,[13],21.1 µM
same,CC50,[13]; [19],45.8 µM
same,GI50,[14],13.3 µM
same,LC50,[14],72.5 µM
same,TGI,[14],35.4 µM
same,GI50,[15],15.2 µM
same,LC50,[15],74.6 µM
same,TGI,[15],34.5 µM
same,GI50,[16],12 µM
same,TGI,[16],33 µM
same,CC50,[16],94 µM
same,GI50,[18],2 µM
same,LC50,[18],50 µM
same,TGI,[18],11 µM
